Screening results deposited in PubChem BioAssay by several laboratories.
PAFAH1B2 FP inh: blocks human PAF acetylhydrolase 1b catalytic subunit 2; P68402; recombinant PAFAH1B2, FP-rhodamine activity probe, fluorescence polarization; inhibition, % at 3.39 µM; 340,000 compounds, 1.2% hits;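 active means inhibition above the mean of all tested compounds plus 3 SD, cut at about 24% in these data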;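 further: 0% = enzyme with DMSO and 100% = wells lacking PAFAH1B2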
Target sequence (P68402 whole entry, looked up): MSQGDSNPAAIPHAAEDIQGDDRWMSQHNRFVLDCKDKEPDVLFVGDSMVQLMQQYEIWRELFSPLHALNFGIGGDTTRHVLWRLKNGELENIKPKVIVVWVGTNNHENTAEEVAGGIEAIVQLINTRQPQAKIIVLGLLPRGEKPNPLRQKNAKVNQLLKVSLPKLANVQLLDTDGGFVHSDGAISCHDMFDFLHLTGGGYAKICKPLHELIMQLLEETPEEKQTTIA
pPAFAH inh: inhibitors of human plasma PAF acetylhydrolase (pPAFAH). recombinant pPAFAH, FP-rhodamine probe fluorescence polarization. 330,000 compounds, 1.5% hits. Q13093. inhibition, % at 3.39 µM;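 active means inhibition above the mean inhibition across the screen plus 3 SD, cut at about 25% in these data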;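 further: inhibitors block binding of the rhodamine activity-based probe so polarization drops; 0% = enzyme with DMSO and 100% = wells lacking pPAFAH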
PAFAH1B3 inh: blocks human PAF acetylhydrolase 1B catalytic subunit 3. Q15102. recombinant PAFAH1B3, FP-rhodamine probe, fluorescence polarization. inhibition, % at 3.39 µM. 340,000 compounds, 0.28% hits. AID 492972;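 active means inhibition above the screen-wide average of all tested compounds plus 3 SD, cut at about 25% in these data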;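 further: 0% = enzyme with DMSO only and 100% = wells lacking PAFAH1B3 protein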
Target sequence (Q15102 whole entry, looked up): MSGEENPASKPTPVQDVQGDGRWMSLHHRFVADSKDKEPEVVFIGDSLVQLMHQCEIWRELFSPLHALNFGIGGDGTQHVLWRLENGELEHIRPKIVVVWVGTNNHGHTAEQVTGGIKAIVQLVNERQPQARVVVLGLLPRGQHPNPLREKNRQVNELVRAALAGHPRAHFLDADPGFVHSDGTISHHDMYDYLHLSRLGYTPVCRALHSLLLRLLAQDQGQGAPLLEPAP
PAFAH2 inh: inhibitors of human PAFAH2. recombinant PAFAH2, FP-rhodamine activity probe, fluorescence polarization. inhibition, % at 3.39 µM. 340,000 compounds, 0.99% hits;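 active means inhibition above the mean over all tested compounds plus 3 SD, cut at about 30% in these data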;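 further: inhibitors block probe labeling of enzyme so polarization drops; 0% = enzyme with DMSO and 100% = wells lacking PAFAH2 protein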
PREPL inhibitor: inhibits the human prolyl oligopeptidase-like enzyme; Q4J6C6; recombinant PREPL, fluorescence polarization activity-based probe; inhibition, % at 5.96 µM; 320,000 compounds, 0.68% hits; in the data active means inhibition above about 43%;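 further: 0% = enzyme with DMSO and 100% = wells lacking enzyme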
Apaf1 inhib: human Apaf-1 inhibition. inhibition, % at 20 µM. O14727. 330,000 compounds, 0.71% hits. reconstituted apoptosome caspase-3 activity, DEVD-Rh110 fluorescence; active means inhibition of at least 40% at 20 µM;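 further: plate controls were DMSO wells for no effect and DEVD-CHO caspase inhibitor wells for full effect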
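System – cell-free apoptosome with Apaf-1, procaspase-3 and caspase-9 · Buffer or medium – pH 7.5 Hepes buffer with CHAPS, BSA, DTT · Also added – cytochrome c with DEVD-Rh110 · Times – 30 min compound preincubation, 50 min activation, room temperature · Technique – Rh110 fluorescence intensity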
Apaf-1 inh conf: Apaf-1 inhibition, single-dose confirmed; 1,800 compounds, 25% hits; reconstituted apoptosome, caspase-3 DEVD-Rh110 fluorescence; inhibition, % at 20 µM; shares compounds with Apaf1 inhib;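 active means mean inhibition of at least 40% at 20 µM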;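 further: plate controls were DMSO wells for no effect and DEVD-CHO caspase inhibitor control wells for full effect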
Rh110 quench: Rh110 signal interference in Apaf-1 inhibitor counter-screen | shares compounds with Apaf1 inhib | Rh110 fluorescence interference, quenched caspase reaction | activation (fluorescence interference), % at 20 µM | 1,800 tested, under 10 active | AID 504615;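 active means signal rise of 40% or more at 20 µM, treated as a fluorescence artifact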
Apaf1 inh interf: counter-screen for Apaf-1 inhibitors: fluorescence interference, dose response | 460 tested, under 10 active | shares compounds with Apaf1 inhib | IC50, µM | fluorescence interference counterscreen, Apaf-1 assay format; call rule not given here
* = called active by the depositor; / = no result shown; ! = not confirmed by another sample. Rows were chosen to be rich in hits. Some 3.5% of all compounds tested hit in one or more screens of this group.

SMILES	PAFAH1B2 FP inh	pPAFAH inh	PAFAH1B3 inh	PAFAH2 inh	PREPL inhibitor	Apaf1 inhib	Apaf-1 inh conf	Rh110 quench	others
COCCOc1ccc(C(F)(F)F)cc1NC(=O)COC(=O)Cc1c[nH]c2ccccc12	2	7	-3	-5	18	0	/	/
COc1ccc(S[C@@H](CCN2CC[C@H](NC(=O)OCc3ccccc3)CCC2=O)c2ccccc2)cc1	-2	7	5	5	1	37	/	/
CCOC(=O)CNCCC(=O)c1ccc(Br)cc1	13	1	10	-11	-12	58*	9	1
CCOC(=O)C1=C(COC(=O)CCc2ccc(CC)cc2)NC(=O)NC1C (centres undefined)	7	4	6	10	-3	0	/	/
CCN(CC)c1ccc(S(=O)(=O)N2CCOCC2)cc1NC(=O)COC(=O)c1ccco1	6	2	8	29	6	4	/	/
COc1ccc(-n2nc3c(c2NC(=O)C2CC(=O)N(c4ccccc4)C2)CS(=O)(=O)C3)cc1 (centres undefined)	-4	3	-3	-5	-41	-13	/	/
O=C(C[n+]1ccccc1)N/N=C/c1c(F)cccc1Cl	5	4	8	-6	9	2	/	/
O=C(O)C(Cc1ccccc1)N1C(=O)/C(=C/c2cccs2)SC1=S (centres undefined)	/	/	/	/	/	6	/	/
Cc1ccc(OCC(O)CNS(=O)(=O)c2ccccc2C(=O)N2CCCCC2)cc1 (centres undefined)	2	4	2	-1	-1	10	/	/
O=C(Nc1ccccc1)OCCN1CCOCC1	6	/	1	0	/	/	/	/
Cc1ccc(C)c(OCCC(=O)OCC(=O)NC2CCCC2)c1	2	21	0	5	-2	-4	/	/
COc1ccc2nc3oc(C(=O)N4CCCCC4)cc3cc2c1	4	11	-2	-5	1	4	/	/
COc1ccc(S(=O)(=O)N2CCCCCC2)cc1C(=O)N(C)Cc1c(F)cccc1Cl	4	8	5	5	16	43*	31	4
CCCC[n+]1ccn(C2=C([O-])c3ccccc3C(=O)/C2=N\S(=O)(=O)c2ccc(Cl)cc2)c1	7	11	11	4	32	52*	56*	15	Apaf1 inh interf=>100
Nc1nc2c(s1)CCc1ccccc1-2	10	1	8	4	-4	10	/	/
O=C(NCC(c1ccco1)N1CCCCC1)c1ccc(NS(=O)(=O)c2ccc(F)cc2)cc1 (centres undefined)	5	0	-4	-4	-8	12	/	/
CCC[C@@H](CN1CCC[C@H]1CN1C(N)=NC[C@@H]1Cc1ccccc1)N1C[C@@H](Cc2ccccc2)N(CCCC2CCCC2)C1=N	-3	4	-5	-7	42	70*	13	4
CCN1CCN(c2ccc(S(=O)(=O)N3CCCCC3)cc2NC(=O)COc2ccc(Cl)c(C)c2)CC1	4	6	6	-5	20	45*	11	4
CC(NC(=O)/C(=C/c1cccc([N+](=O)[O-])c1)NC(=O)c1ccco1)C(=O)O (centres undefined)	-5	9	2	4	-6	-1	/	/
Cc1csc(NC(=O)c2c(-c3c(Cl)cccc3Cl)noc2C)n1	3	3	2	2	-5	8	/	/
C=CC[C@@H](Cc1ccc(F)cc1)C(=O)OC[C@H]1CCCN1C(=O)[C@@H](CC=C)CC(=O)N[C@H](CO)Cc1ccccc1	10	0	12	7	29	41*	19	7
O=C1c2ccccc2C(=O)c2[nH]c(=O)[nH]c21	13	18	20	9	38	80*	75*	-2	Apaf1 inh interf=>100
CCn1c(SCC(=O)N/N=C/C=C\c2ccco2)nc2ccccc21	-3	25*	-6	5	-4	47*	16	-6
CCCCCCCCCCCCCCCC[n+]1ccc(C(N)=O)cc1	0	13	-1	9	37	73*	53*	8	Apaf1 inh interf=>100
O=C(N[C@H]1CCC(=O)N([C@H](CSc2ccc(Br)cc2)Cc2ccccc2)CC1)OCc1ccccc1	-4	-6	2	-7	19	32	/	/
SMILES	PAFAH1B2 FP inh	pPAFAH inh	PAFAH1B3 inh	PAFAH2 inh	PREPL inhibitor	Apaf1 inhib	Apaf-1 inh conf	Rh110 quench	others
COc1ccc(SC[C@H](C)CN2CC[C@H](NC(=O)OCc3ccccc3)CCC2=O)cc1	4	-1	3	1	26	70*	20	-1
O=C(C(Cc1ccccc1)N1C(=O)c2ccccc2C1=O)N1c2ccccc2CCc2ccccc21 (centres undefined)	-2	1	-2	-4	2	40*	13	1
CN(C)C(=O)c1ccc(NC(=O)c2sccc2-c2ccccc2)cc1	11	4	3	-3	7	45*	31	1
COc1ccc(CCn2c(-c3ccc(Cl)cc3)n[nH]c2=S)cc1OC	1	4	5	-2	-7	3	/	/
CN(C)c1cccc2c1c(NC(=O)c1ccc(F)cc1)nn2C	9	7	1	4	13	92*	16	1
C/C(=N\NC(=O)c1cccc(S(=O)(=O)N2CCOCC2)c1)c1cc2ccccc2o1	2	2	10	9	3	-17	/	/
COc1cc([N+](=O)[O-])ccc1NC(=O)CN1CCOCC1	2	-1	2	0	25	-8	/	/
CCOC(=O)N1CCN(C(=O)c2cccc(S(=O)(=O)Nc3ccc(OC)cc3)c2)CC1	-2	9	2	0	14	51*	34	-2
O=C(O)c1ccccc1NS(=O)(=O)c1ccc2ccccc2c1	14	-7	-5	1	0	10	/	/
COc1ccc(-c2sc3ccccc3c2-c2ccc(OCCN3CCCCC3)cc2)cc1	-7	2	7	0	14	55*	16	5
CCc1ccc(-n2cc(-c3ccc([N+](=O)[O-])cc3)[nH]c2=S)cc1	0	-1	-18	-6	3	19	/	/
CN1CCc2c(C#N)c(N3CCCCC3)nc(NCc3ccccc3)c2C1	6	0	9	2	39	52*	21	11
CCOC(=O)c1c(NC(=O)c2cccs2)sc(C)c1CC	4	1	8	3	3	51*	13	9
O=C(c1ccc(-c2ccccc2Cl)o1)N1CCCC(C(F)(F)F)C1 (centres undefined)	-2	3	1	6	15	41*	27	3
COc1cccc(CCNC(=O)CCc2nnc(Cc3cc(OC)ccc3OC)o2)c1	0	2	1	13	4	5	/	/
